Results pooled from the literature.
Each line is one published result; the experiments were not run side by side.
FGFR3: Fibroblast growth factor receptor 3 (FGFR3, Homo sapiens, UniProt P22607)
FGFR3 G697C: Fibroblast growth factor receptor 3 (FGFR3, Homo sapiens, UniProt P22607, G697C)

| Compound | target | assay | setting | measurement | result |
| --- | --- | --- | --- | --- | --- |
| N#Cc1ccc(Nc2ccc3[nH]c(=O)[nH]c3c2)c(Cl)c1 | FGFR3 | cell-free assay, competition with immobilised ligand | 1 µM | remaining binding | 100% |
| Cc1ccc(NC(=O)c2ccc(C)c(C(F)(F)F)c2)cc1C#Cc1nn(C2CCC(O)CC2)c2ncnc(N)c12 (centres unmarked) | FGFR3 | cell-free assay | 10 µM | remaining signal | 3% |
| CNC(=O)Nc1ccc2c(c1)[C@@]1(CC2)OC(=O)N(CC(=O)N(Cc2ccc(F)cc2)[C@@H](C)C(F)(F)F)C1=O | FGFR3 | cell-free assay, competition with immobilised ligand | 1 µM | remaining binding | 92% |
| COc1cc2ncnc(Nc3ccc(Oc4ccccc4)cc3C)c2cc1OC | FGFR3 | enzyme activity, inhibitor | 1 µM | inhibition | 5% |
| CC/C(=N\NC(=O)NCc1cccc(O)c1)c1ccc(O)c(C)c1O | FGFR3 | enzyme activity, inhibitor | 0.1 µM | inhibition | 2.2% |
| N[C@H]1CCN(c2nccc(-c3cnn4ncccc34)n2)C1 | FGFR3 | binding | 1 µM | remaining binding | 84% |
| Cc1ccc(Nc2nccc(N(C)c3ccc4c(C)n(C)nc4c3)n2)cc1S(N)(=O)=O | FGFR3 | enzyme activity, inhibitor | 0.3 µM | inhibition | 66% |
| CS(=O)(=O)N1CCCC(NC(=O)[C@H](CCC2CCCCC2)NC(=O)c2ccc(CNc3ncnc4c3nnn4-c3ccccc3)cc2)C1 (some centres unmarked) | FGFR3 | cell-free assay, competition with immobilised ligand | 0.1 µM | remaining binding | 100% |
| COc1cc2nccc(Oc3ccc(NC(=O)c4c5n(n(-c6ccc(F)cc6)c4=O)CCCC5)cc3)c2cc1OC | FGFR3 | enzyme activity, inhibitor | 0.1 µM | inhibition | -4% |
| CN(C)c1ncc(F)c(-c2cnn3ncccc23)n1 | FGFR3 G697C | binding | 1 µM | remaining binding | 100% |
| O=C1Nc2ccc(Cl)cc2C1=Cc1cc(Cl)c(O)c(Cl)c1 | FGFR3 | cell-free assay | 0.5 µM | remaining signal | 94% |
| O=C(Nc1cnn(-c2csc(C(=O)NC3COC3)c2)c1)Nc1ccccc1Cl | FGFR3 | enzyme activity, inhibitor | 5 µM | remaining activity | 97.8% |
| Cc1cnn2ncc(-c3ccnc(N(C)C)n3)c2c1 | FGFR3 G697C | binding | 1 µM | remaining binding | 82% |
| CC(C)(C)c1nc(-c2cccc(NS(=O)(=O)c3c(F)cccc3F)c2F)c(-c2ccnc(N)n2)s1 | FGFR3 | enzyme activity, inhibitor, radiometric | 1 µM | remaining activity | 118% |
| Cc1c(C(=O)O)cc(-c2ccc(C3CCNCC3)cc2)c2ccc(-c3ccc(C(F)(F)F)cc3)cc12 | FGFR3 | cell-free assay, competition with immobilised ligand | 1 µM | remaining binding | 100% |
| Cc1ccc(C(=O)Nc2ccc(CN3CCN(C)CC3)c(C(F)(F)F)c2)cc1C#Cc1cnc2cccnn12 | FGFR3 | cell-free assay | 23.5 nM | remaining signal | 62% |
| Cc1c(NC(=O)c2cc(C(N)=O)nc3cc(F)ccc23)c(C(F)(F)F)nn1Cc1ccc(C(C)(C)C)cc1 | FGFR3 | cell-free assay, competition with immobilised ligand | 1 µM | remaining binding | 92% |
| CNc1cccc2cc(C(=O)Nc3ccc(C(=O)O)cc3)c(=O)[nH]c12 | FGFR3 | enzyme activity, inhibitor | 10 µM | inhibition | -1.1% |
| CCOCCn1cc(C(=O)Nc2ccc(-n3nc(-c4cccnc4)cc3C(F)(F)F)cn2)ccc1=O | FGFR3 | cell-free assay, competition with immobilised ligand | 1 µM | remaining binding | 84% |
| Nc1nc(Nc2ccc(S(N)(=O)=O)cc2)nn1C(=O)c1c(F)cccc1F | FGFR3 | cell-free assay | 0.5 µM | remaining signal | 46.4% |
